Reference: ChEMBL document CHEMBL1811830, “Synthesis, structure and cytotoxicity of 3-C, N, S, Se substituted benzo[b]selenophene derivatives” (Eur J Med Chem, 2011)
Converted amounts (≈) assume the structure as drawn. The source made the active and inactive calls. No cut-off for these calls is given here.

Legend:
[1] = system: MG-22A; test: Cytotoxicity against mouse MG-22A cells after 72 hrs by MTT assay; format: functional; conditions: for CC50: read-out: TD50 (the source's name)
Summary of the method: (§1)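 Cells from passages 1–4 after thawing, seeded at about 2–5·10⁴ cells/mL with compounds added immediately. Incubation 72 h, 37 °C, 5% CO₂. MTT read-out: medium replaced with fresh medium containing 10 mM HEPES, MTT (2 mg/mL in HBSS) added for 3 h. Dissolved in DMSO plus glycine buffer pH 10.5, absorbance 540 nm. TD50 = concentration giving 50% cell kill, averaged from CV and MTT.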

[2] = system: MG-22A; test: Cytotoxicity against mouse MG-22A cells assessed as nitric oxide concentration at 100 ug/ml after 72 hrs by crystal violet coloration assay (reference value: 100%); format: functional
[3] = system: HT-1080; test: Cytotoxicity against human HT1080 cells assessed as nitric oxide concentration at 100 ug/ml after 72 hrs by crystal violet coloration assay (reference value: 100%); format: functional
[4] = system: HT-1080; test: Cytotoxicity against human HT1080 cells after 72 hrs by MTT assay; format: functional; conditions: for CC50: HT-1080, 72 h, read-out: TD50 (the source's name); summary of the method: as §1
[5] = (§2) Cytotoxicity against mouse NIH/3T3 cells after 72 hrs by MTT assay; format: cell-based, NIH3T3; conditions: NIH/3T3 cells, read-out: TD50; summary of the method: as §1
[6] = system: HT-1080; test: Induction of mitochondria mediated apoptosis in human HT1080 cells assessed as change in cell phenotype after 72 hrs by acridine orange staining based fluorescence microscopic analysis; format: functional
Summary of the method: (§3)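 Adherent cells treated 72 h, 37 °C, 5% CO₂, in 96-well plates. Stained 2 min with acridine orange 10 μg/mL in PBS pH 7.4, washed once with PBS, then viewed in PBS by inverted fluorescence microscopy. Chromatin condensation shown by DNA staining: living cells green, apoptotic cells orange/yellow, necrotic cells red.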

[7] = system: NIH3T3; test: as §2; format: cell-based; conditions: nih3t3, 72 h; summary of the method: as §1
[8] = system: HT-1080; test: Induction of apoptosis in human HT1080 cells assessed as change in cell morphology after 72 hrs by acridine orange staining based fluorescence microscopic analysis; format: functional; summary of the method: as §3
[9] = system: HT-1080; test: Induction of apoptosis in human HT1080 cells assessed as change in cell phenotype after 72 hrs by acridine orange staining based fluorescence microscopic analysis; format: functional; summary of the method: as §3
[10] = system: NIH3T3; test: Induction of apoptosis in mouse NIH/3T3 cells after 72 hrs by acridine orange staining based fluorescence microscopic analysis; format: cell-based; conditions: nih3t3, 72 h; summary of the method: as §3
[11] = system: HT-1080; test: Induction of apoptosis in human HT1080 cells assessed as nucleus fragmentation after 72 hrs by acridine orange staining based fluorescence microscopic analysis; format: functional, cell-based; summary of the method: as §3

SMILES | Activity [1] | Activity [2] [%] | Activity [3] [%] | Activity [4] | CC50 at 72 h [5] [µg/mL] | CC50 [4] [µg/mL] | CC50 [1] [µg/mL] | Activity [6] | Activity [7] | Activity [8] | Activity [9] | Activity [10] | Activity [11]
O=c1c2[se]c3ccccc3c2nc2c3ncccc3ccn12 | inactive | 3 | 20 | inactive | 56 (≈ 160 µM) | – | – | – | – | – | – | – | –
O=c1c2[se]c3ccccc3c2nc2cnccn12 | inactive | 7 | 2 | inactive | 27 (≈ 89.9 µM) | – | – | – | – | – | – | – | –
CCOC(=O)c1[se]c2ccccc2c1-c1ccccc1 | inactive | 23 | 25 | – | 16 (≈ 48.6 µM) | 65 (≈ 197 µM) | – | – | – | – | – | – | –
CCOC(=O)c1[se]c2ccccc2c1Br | – | 40 | 14 | inactive | 896 (≈ 2700 µM) | – | 40.5 (≈ 122 µM) | – | – | – | – | – | –
CCOC(=O)c1[se]c2ccccc2c1C#Cc1ccccc1 | – | 10 | 15 | – | 614 (≈ 1740 µM) | 76 (≈ 215 µM) | 87 (≈ 246 µM) | – | – | – | – | – | –
Cc1csc2nc3c([se]c4ccccc43)c(=O)n12 | inactive | 4 | 2 | inactive | 21 (≈ 65.8 µM) | – | – | – | – | – | – | – | –
O=c1c2[se]c3ccccc3c2nc2c(Cl)cc(C(F)(F)F)cn12 | – | 8 | 2 | – | 31 (≈ 77.2 µM) | 3.5 (≈ 8.71 µM) | 2.75 (≈ 6.85 µM) | Active | – | – | – | – | –
CCOC(=O)c1[se]c2ccccc2c1-c1ccc(OC(C)C)cc1 | inactive | 15 | 9 | inactive | – | – | – | – | Non-toxic | – | – | – | –
CCOC(=O)c1[se]c2ccccc2c1C#CC1=CCCCC1 | – | 200 | 200 | – | 120 (≈ 336 µM) | 32.5 (≈ 91 µM) | 32 (≈ 89.6 µM) | – | – | – | – | – | –
O=c1c2[se]c3ccccc3c2nc2sc3ccccc3n12 | – | 3 | 2 | – | 27 (≈ 76 µM) | 8.5 (≈ 23.9 µM) | 9.5 (≈ 26.7 µM) | – | – | Active | – | – | –
CCOC(=O)c1[se]c2ccccc2c1Nc1cccnc1 | inactive | 9 | 12 | inactive | 1000 (≈ 2900 µM) | – | – | – | – | – | – | – | –
O=c1c2[se]c3ccccc3c2nc2ccccn12 | – | 7 | 5 | – | 31 (≈ 104 µM) | 3 (≈ 10 µM) | 3 (≈ 10 µM) | – | – | – | Active | Toxic | –
CCOC(=O)c1[se]c2ccccc2c1-c1ccc(C)s1 | – | 350 | 350 | – | 15 (≈ 42.9 µM) | 16 (≈ 45.8 µM) | 19.5 (≈ 55.8 µM) | – | – | – | – | – | –
CCOC(=O)c1[se]c2ccccc2c1-c1ccsc1 | inactive | 14 | 13 | inactive | 31 (≈ 92.5 µM) | – | – | – | – | – | – | – | –
CCOC(=O)c1[se]c2ccccc2c1-c1cc(F)c(F)c(F)c1 | – | 12 | 6 | inactive | 100 (≈ 261 µM) | – | 81.5 (≈ 213 µM) | – | – | – | – | – | –
CCOC(=O)c1[se]c2ccccc2c1-c1ccc(C#N)cc1 | inactive | 7 | 8 | inactive | 684 (≈ 1930 µM) | – | – | – | – | – | – | – | –
O=c1c2[se]c3ccccc3c2nc2ccc(Cl)cn12 | – | 40 | 3 | – | 32 (≈ 95.9 µM) | 3 (≈ 8.99 µM) | 3 (≈ 8.99 µM) | – | – | – | – | Toxic | Active
CCOC(=O)c1[se]c2ccccc2c1Sc1ncccn1 | inactive | 7 | 8 | inactive | 840 (≈ 2310 µM) | – | – | – | – | – | – | – | –
